Compound activity deposited in PubChem by Johns Hopkins Ion Channel Center.
A selection: hits, their analogues and other compounds. The true share with any hit is near 3.5%.
MrgX1 agonist – agonists of human MrgX1 receptor, primary screen, HEK293 cells, Fluo-4 calcium flux; Fluo-4 calcium fluorescence, agonist mode; active compounds read high; Mas-related G-protein coupled receptor member X1 (Homo sapiens), Q96LB2; AID 588627, 2011; B-score at 10 µM; 0.44% of 310,000 active;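 active = calcium response B-score plate-corrected fluorescence ratio at least 3 library SD, with starting fluorescence B-score inside 5 SD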
Target sequence (Q96LB2 whole entry, looked up): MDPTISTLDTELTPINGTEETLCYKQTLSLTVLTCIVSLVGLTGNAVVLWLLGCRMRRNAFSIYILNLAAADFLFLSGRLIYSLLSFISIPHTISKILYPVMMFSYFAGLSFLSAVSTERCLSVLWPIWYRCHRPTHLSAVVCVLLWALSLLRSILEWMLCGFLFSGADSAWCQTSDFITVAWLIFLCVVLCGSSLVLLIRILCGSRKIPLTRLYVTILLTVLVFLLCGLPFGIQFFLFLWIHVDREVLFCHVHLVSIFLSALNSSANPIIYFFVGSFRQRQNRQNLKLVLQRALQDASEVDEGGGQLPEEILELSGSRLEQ
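Material – MrgX1-expressing HEK293 cells · Input – 15,000 cells seeded per well · Dosing – compound as first of three additions · Times – overnight seeding, then 1 h dark dye loading · Measured by – kinetic Fluo-4 NW fluorescence of intracellular calcium · Read-out – B-scored fluorescence response ratio · Benchmarks – positive and negative control wells on each plate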
RGS4 block – RGS4 inhibitors, primary screen, cell-based, HEK293 M3R inducible RGS4, calcium flux; Regulator of G-protein signaling 4 (Homo sapiens), P49798; Fluo-4 calcium flux; active compounds read high; triggered by carbachol at its EC20; B-score at 10 µM; 0.45% of 310,000 active; AID 463165, 2010;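 active = B-score, a plate-corrected calcium signal, over three deviations above library mean, with baseline fluorescence within five deviations of library mean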;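 also: RGS4 expression induced by doxycycline in cells with stable M3 receptor; B-score is computed from the integrated fluorescence ratio over baseline after carbachol; higher B-score means a larger calcium signal and so more RGS4 inhibition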
Target sequence (P49798 whole entry, looked up): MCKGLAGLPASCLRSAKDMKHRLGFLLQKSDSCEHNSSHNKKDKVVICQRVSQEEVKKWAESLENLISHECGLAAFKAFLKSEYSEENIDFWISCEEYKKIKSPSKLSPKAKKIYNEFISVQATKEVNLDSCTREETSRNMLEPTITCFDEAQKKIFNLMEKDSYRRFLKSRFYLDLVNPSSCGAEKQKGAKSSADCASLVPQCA
MrgX1 antagonist – antagonists of human MrgX1 receptor, primary screen, HEK293 cells, Fluo-4 calcium flux; B-score at 10 µM; BAM8-22 antagonism; active compounds read low; Mas-related G-protein coupled receptor member X1 (Homo sapiens), Q96LB2; 1.3% of 310,000 active;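 active = calcium-response B-score plate-corrected more than 3 library SD below zero, starting fluorescence within 5 deviations, no agonist response on first addition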;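 also: peak minus trough fluorescence over baseline after final BAM8-22 challenge near maximal dose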
MrgX1 allo act – positive allosteric modulators of MrgX1, primary screen, HEK293 cells, Fluo-4 calcium flux | FDSS; active compounds read high | B-score at 10 µM | AID 588675, 2011 | Mas-related G-protein coupled receptor member X1 (Homo sapiens), Q96LB2 | 0.63% of 310,000 active;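 active = plate-corrected calcium response at least 3 library SD above typical, normal starting fluorescence, not activating the receptor alone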;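 also: compound read alongside a low EC10 to EC30 dose of BAM8-22 agonist; peak minus trough fluorescence over baseline measured at the second addition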
RGS4 act – RGS4 potentiators or activators, primary screen, cell-based, HEK293 M3R inducible RGS4, calcium flux | B-score at 10 µM | carbachol calcium flux Fluo4; active compounds read low | 0.92% of 310,000 active;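 active = B-score of the integrated calcium signal more than 4 SD below the library mean, with starting fluorescence not abnormally high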;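 also: negative B-score means reduced calcium response which marks RGS4 activation or potentiation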
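Assay system: HEK293 FlpIn-TREx cells, stable M3R, doxycycline-inducible RGS4 / Probe or stimulus: carbachol, ECmax concentration / Times: overnight RGS4 induction, 30 min dye load 37 °C, 20 min compound RT / Signal: kinetic calcium fluorescence imaging with Fluo4-AM dye, 2 µM / Measure: Agonist-evoked peak-minus-minimum fluorescence over baseline, integrated ratio, B score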
* marks the source's active call; other numbers are inactive results; i = inactive; · = no result given.

SMILES | MrgX1 agonist | RGS4 block | MrgX1 antagonist | MrgX1 allo act | RGS4 act
CCOC(=O)/C(C#N)=N/Nc1ccc(S(=O)(=O)N2CCc3ccccc32)cc1 | i | i | -4.52* | i | i
Cc1ccc(S(=O)(=O)NCC(=O)NCC(=O)OC(C(=O)NC(N)=O)C(C)C)cc1C (stereo not drawn) | i | i | i | i | i
COc1cc(/C=C2/C(=O)NN(c3ccc(Cl)cc3)C2=O)cc(Br)c1O | 32.7* | i | i | i | i
CCN(C(=O)Cn1nc(C)n2c(cc3cc(C)ccc32)c1=O)c1ccccc1 | i | i | i | i | i
CC(=O)N(c1nc(CCl)cs1)c1cccc(C)c1C | i | i | i | i | i
Cc1ccccc1S(=O)(=O)Oc1ccc2ccc(O)cc2c1 | i | i | i | i | -8.88*
CC1=CC(=O)c2c(O)ccc(O)c2C1=O | i | · | i | i | ·
O=C(O)CCCn1cc(NC(=O)c2ccco2)cn1 | i | i | i | i | i
CCOC(=O)c1c(NC(=O)CSc2nnc(C)o2)sc(C)c1C | i | i | i | i | i
Oc1cccc2c(NC(=S)Nc3ccc(SC(F)F)cc3)cccc12 | i | i | -5.31* | i | i
CCOc1ccc(Nc2nc(NCC3CCCO3)c3ccccc3n2)cc1 (stereo not drawn) | i | i | -5.86* | i | -7.19*
Cc1ccc(S(=O)(=O)NCC(=O)N(CC(=O)NCc2ccco2)Cc2ccccc2)cc1 | 35.9* | i | i | i | i
Cc1cc2oc(=O)cc(CN3CCCCC3)c2cc1C(C)C | 50.9* | i | i | i | i
CCOc1cc(/C=C2/C(=O)ON=C2C)cc(Br)c1O | 57.6* | i | i | i | i
COc1ccc(-c2cnnc(N/N=C/c3ccc(C)o3)n2)cc1 | i | i | -5.19* | i | i
COc1cc([N+](=O)[O-])ccc1NC(=O)Nc1cccnc1 | i | i | i | i | i
C#CCOCCOCCOCCNc1nc(N2CCN(C(=O)CCCCCCCCCCNC(=O)[C@H](CCCCN)n3cc(C[C@@H](C)CC)nn3)CC2)nc(N2CCN(C(=O)CCCCCCCCCCNC(=O)[C@H](CCCN=C(N)N)n3cc(C[C@@H](C)CC)nn3)CC2)n1 | 35.4* | · | i | i | ·
COc1cc(/C=N\Nc2nc3ccccc3o2)cc(OC)c1OC | i | i | -6.61* | i | i
O=C(Nc1ccc(CN2CCOCC2)cc1)c1cc2ccccc2o1 | i | i | i | i | i
CCOc1ccc(S(=O)(=O)Nc2ccc(S(=O)(=O)N3CCCC3)cc2)cc1 | i | i | i | i | i
CC(=O)NC(NC(=S)Nc1ccc(N=Nc2ccccc2C)cc1C)C(Cl)(Cl)Cl (stereo not drawn) | i | i | -4.56* | i | i
CCCCC(=O)NC(=S)NNC(=O)CCc1ccccc1 | 49.2* | i | i | i | i
COc1ccc(/C=N/Nc2cc(C)nc3ccc(OC)cc23)c(OC)c1 | i | i | i | i | -7.68*
CC(C)(C)C(=O)Nc1nnc(SCC(=O)Nc2nccs2)s1 | i | i | i | i | i
CC1=NN2C(=N)/C(=C\c3ccc(SCc4ccccc4)o3)C(=O)N=C2S1 | i | i | i | i | i
SMILES | MrgX1 agonist | RGS4 block | MrgX1 antagonist | MrgX1 allo act | RGS4 act
CC(=O)Oc1cccc(N2C(=O)c3cccc4c([N+](=O)[O-])ccc(c34)C2=O)c1 | i | i | -8.37* | i | i
O=C(C1CCCN(Cc2ccc([N+](=O)[O-])cc2)C1)N1CCCCC1 (stereo not drawn) | i | i | i | i | i
COc1ccc(/C=C/C(=O)C2C(=O)C=C(C)OC2=O)cc1O (stereo not drawn) | i | i | -4.67* | i | i
c1ccc(CNc2ncnc3c2cnn3-c2ccccc2)cc1 | i | i | i | i | i
COc1cc(OC)nc(NC(=O)NS(=O)(=O)c2ccc(F)cc2)n1 | i | i | i | i | i
CC(C(=O)NCCN1C(=O)S/C(=C\c2cccs2)C1=O)N1C(=O)c2ccccc2C1=O (stereo not drawn) | i | i | i | i | i
COC(=O)/C=C/c1ccc(OC(=O)OC)c(OC(=O)OC)c1 | i | i | i | i | i
CC(OC(=O)/C=C/c1ccccc1Cl)C(=O)NC1CCCCC1C (stereo not drawn) | i | i | i | i | i
COc1ccc(C(=O)NCc2nnc(SCC(=O)N3CCc4ccccc43)n2Cc2ccccc2)cc1 | i | i | i | i | i
O=C(Nc1ncc2c(n1)-c1ccccc1CC2)c1cccc(Cl)c1 | i | i | i | i | i
CC1=C(C)/C(=N\OS(=O)(=O)c2ccccc2)C=CC1=O | 32.8* | i | i | i | i
N#CC1=C(N)OC2=C(CN(Cc3ccccc3)C/C2=C\c2cccnc2)C1c1cccnc1 (stereo not drawn) | i | i | i | i | i
O=C(CCNS(=O)(=O)c1ccccc1)N1CCCCCC1 | i | i | i | i | -7.12*
O=C(Nc1cccnc1)Nc1cccc([N+](=O)[O-])c1 | i | i | -5.2* | i | i
Cc1cc(C(=O)CSc2nncs2)c(C)n1-c1c(C)n(C)n(-c2ccccc2)c1=O | i | i | i | i | -9.36*
COc1ccc([N+](=O)[O-])cc1NC(=S)NC(C)=O | i | i | i | i | i
COc1ccc(NC(=O)COc2ccccc2)cc1NC(=O)c1ccco1 | i | i | i | i | i
Cc1noc(C(F)(F)F)c1C(=O)NNC(=O)c1cccc(C(F)(F)F)c1 | i | i | i | i | i
FC(F)(F)c1cnc(COc2cc(Cl)cc(Cl)c2)c(Cl)c1 | i | i | i | i | i
CCOC(=O)c1c2c3c(cccc3n(C)c1=O)C(=O)c1ccccc1-2 | i | i | i | i | i
